Calls of active or inactive are those of the source. The calls are words filed in the database; no cut-off is given here.
Tests used:
HepG2 = assay: Toxicity against human HepG2 cells assessed as effect on cell growth at 100 nM to 1 uM; assay type: cell-based; details: hepg2, 0.1 µM
[1] = target: T1, Bile acid receptor (Homo sapiens) (UniProt Q96RI1); assay: (§1) Agonist activity at GAL4 DNA binding domain tagged FXR ligand binding domain (unknown origin) expressed in human HepG2 cells assessed as receptor transactivation measured by relative luciferase activity at 1 uM by luciferase reporter gene based mammalian one-hybrid assay relative to untreated control; assay type: cell-based
T1 sequence (whole entry): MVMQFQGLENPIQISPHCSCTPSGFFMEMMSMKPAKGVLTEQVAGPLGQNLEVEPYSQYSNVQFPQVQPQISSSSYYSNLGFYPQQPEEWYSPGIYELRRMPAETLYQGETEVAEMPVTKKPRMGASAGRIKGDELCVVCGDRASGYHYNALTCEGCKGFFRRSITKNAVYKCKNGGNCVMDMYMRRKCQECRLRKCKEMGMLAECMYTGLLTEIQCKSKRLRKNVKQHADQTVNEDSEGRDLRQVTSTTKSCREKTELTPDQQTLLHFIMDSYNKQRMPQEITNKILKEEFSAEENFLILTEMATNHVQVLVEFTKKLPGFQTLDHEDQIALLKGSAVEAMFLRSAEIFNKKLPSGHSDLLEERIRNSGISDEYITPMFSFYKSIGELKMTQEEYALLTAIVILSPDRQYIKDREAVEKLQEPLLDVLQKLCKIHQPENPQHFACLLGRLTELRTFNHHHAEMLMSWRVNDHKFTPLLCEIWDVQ
In short: (§2)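 HepG2 cells seeded at 1 × 10^5 cells/well in phenol red-free DMEM with 10% charcoal-stripped FBS and penicillin/streptomycin. Next day transfected with pGAL4-FXR LBD (2 µg), pG5-luc (6 µg) and pCMV-β-gal normalizer (1 µg). Treated 48 h at 100 nM–10 µM, DMSO vehicle, 10 µM CDCA reference. Luciferase/β-gal ratio expressed relative to DMSO (=1); at least triplicate.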

[2] = target: T1, Bile acid receptor (Homo sapiens); assay: as §1, with “100 nM” for “1 uM”; assay type: cell-based; in short: as §2
[3] = target: T1, Bile acid receptor (Homo sapiens); assay: Agonist activity at […] (unknown origin) expressed in human HepG2 cells co-expressing human SHP gene promoter assessed as transactivation of SHP promoter driven luciferase activity at 1 uM relative to untreated control; assay type: cell-based
[4] = target: T1, Bile acid receptor (Homo sapiens); assay: Agonist activity at […] (unknown origin) expressed in human HepG2 cells co-expressing human SHP gene promoter assessed as transactivation of SHP promoter driven luciferase activity at 100 nM relative to untreated control; assay type: cell-based
[5] = target: T2, Peroxisome proliferator-activated receptor gamma (Homo sapiens) (UniProt P37231); assay: Agonist activity at PPARgamma (unknown origin) by receptor transactivation assay
T2 sequence (whole entry): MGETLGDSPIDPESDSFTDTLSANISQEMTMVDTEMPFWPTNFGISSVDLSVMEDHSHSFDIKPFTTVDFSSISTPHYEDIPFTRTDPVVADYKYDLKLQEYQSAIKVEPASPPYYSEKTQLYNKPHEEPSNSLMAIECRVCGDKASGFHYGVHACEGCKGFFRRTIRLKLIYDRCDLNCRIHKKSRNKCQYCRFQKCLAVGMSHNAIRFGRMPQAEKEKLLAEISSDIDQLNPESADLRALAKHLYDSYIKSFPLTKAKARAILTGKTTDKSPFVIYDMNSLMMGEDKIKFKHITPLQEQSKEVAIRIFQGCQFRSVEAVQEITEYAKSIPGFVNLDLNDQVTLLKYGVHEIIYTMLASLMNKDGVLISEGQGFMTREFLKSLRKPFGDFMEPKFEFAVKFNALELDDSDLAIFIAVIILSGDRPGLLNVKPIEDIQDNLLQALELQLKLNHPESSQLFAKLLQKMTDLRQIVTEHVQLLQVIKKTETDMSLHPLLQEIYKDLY

[6] = target: T1, Bile acid receptor (Homo sapiens); assay: Agonist activity at […] (unknown origin) expressed in human HepG2 cells co-expressing rat CYP7A1 gene promoter assessed as transrepression of CYP7A1 promoter driven luciferase activity relative to untreated control; assay type: cell-based
In short: (§3)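 Transient transfection of HepG2 cells (1 × 10^5/well; phenol red-free DMEM, 10% charcoal-stripped FBS, pen/strep) with pCMV-FXR (2 µg), rat CYP7A1 promoter reporter prCYP7A1-luc (6 µg) and pCMV-β-gal (1 µg). After 48 h exposure to 100 nM–10 µM, lysate luciferase was normalized to β-gal and expressed relative to DMSO (=1). 10 µM CDCA reference; at least three determinations.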

[7] = target: T1, Bile acid receptor (Homo sapiens); assay: Agonist activity at […] (unknown origin) expressed in human HepG2 cells co-expressing rat CYP7A1 gene promoter assessed as transrepression of CYP7A1 promoter driven luciferase activity at 1 uM relative to untreated control; assay type: cell-based; in short: as §3
[8] = target: T1, Bile acid receptor (Homo sapiens); assay: Agonist activity at […] (unknown origin) expressed in human HepG2 cells co-expressing rat CYP7A1 gene promoter assessed as transrepression of CYP7A1 promoter driven luciferase activity at 100 nM relative to untreated control; assay type: cell-based; in short: as §3
[9] = target: T1, Bile acid receptor (Homo sapiens); assay: Agonist activity at […] (unknown origin) expressed in human HepG2 cells co-expressing human PLTP gene promoter assessed as transactivation of PLTP promoter driven luciferase activity relative to untreated control; assay type: cell-based
[10] = target: T1, Bile acid receptor (Homo sapiens); assay: Agonist activity at […] (unknown origin) expressed in human HepG2 cells co-expressing human PLTP gene promoter assessed as transactivation of PLTP promoter driven luciferase activity at 100 nM relative to untreated control; assay type: cell-based
In short: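 HepG2 cells (1 × 10^5 cells/well, phenol red-free DMEM, 10% charcoal-stripped FBS, pen/strep) transfected the next day with wild-type FXR plasmid pCMV-FXR (2 µg), pPLTP-Luc reporter (6 µg) and pCMV-β-gal (1 µg). Dosed 48 h at 100 nM–10 µM. Luciferase normalized to β-gal, expressed relative to DMSO (=1), 10 µM CDCA reference; mean ± SD of ≥3 determinations.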

[11] = target: T1, Bile acid receptor (Homo sapiens); assay: Agonist activity at […] (unknown origin) expressed in human HepG2 cells co-expressing rat CYP7A1 gene promoter assessed as transrepression of CYP7A1 promoter driven luciferase activity at 10 uM relative to untreated control; assay type: cell-based; in short: as §3
[12] = target: T1, Bile acid receptor (Homo sapiens); assay: Agonist activity at […] (unknown origin) expressed in human HepG2 cells co-expressing human SHP gene promoter assessed as transactivation of SHP promoter driven luciferase activity at 100 nM to 10 uM relative to untreated control; assay type: cell-based

SMILES	Activity (HepG2)	fold change (FC) [1]	Activity [2]	fold change (FC) [3]	Activity [4]	Activity [5]	Activity [6]	Activity [7]	Activity [8]	Activity [9]	Activity [10]	inhibition [11] [%]	Activity [12]
CO[C@H]1CC2=C(C(=O)C[C@@H](c3ccccc3)O2)[C@@H]2CC(=O)O[C@H]12 [7-O-METHYLCRYPTOCHINONE B]	Non-toxic	1.5	inactive	3	Active	inactive	Dose-dependent effect	inactive	inactive	Dose-dependent effect	inactive	60	
O=C1C[C@@H]2C3=C(C[C@H](O)[C@@H]2O1)O[C@H](c1ccccc1)CC3=O [CRYPTOCHINONE A]	Non-toxic	1.5	inactive			inactive	Dose-dependent effect	Active	inactive	Dose-dependent effect	inactive	60	Active
CO[C@H]1CC2=C(C(=O)C[C@@H](c3ccccc3)O2)[C@H]2CC(=O)O[C@@H]12 [7-O-METHYLCRYPTOCHINONE A]	Non-toxic	1.5	inactive	3	Active	inactive	Dose-dependent effect	inactive	inactive	Dose-dependent effect	inactive	60	
O=C1C[C@H]2C3=C(C[C@H](O)[C@H]2O1)O[C@H](c1ccccc1)CC3=O [CRYPTOCHINONE B]	Non-toxic	1.5	inactive			inactive	Dose-dependent effect	Active	inactive	Dose-dependent effect	inactive	60	Active

Source: ChEMBL document CHEMBL3352661, “Cryptochinones from Cryptocarya chinensis act as farnesoid X receptor agonists” (Bioorg Med Chem Lett, 2014)
